Source: ChEMBL document CHEMBL4411328, “Synthesis and Structural/Functional Characterization of Selective M14 Metallocarboxypeptidase Inhibitors Based on Phosphinic Pseudopeptide Scaffold: Implications on the Design of Specific Optical Probes” (J Med Chem, 2019)
Calls of active or inactive are those of the source. The rule behind the calls is not given here.

Legend:
[1] = molecular target: Prothrombin (Homo sapiens) (UniProt P00734); experiment: Inhibition of human thrombin at 1 nM to 1 mM using benzoylphenyl-valyl-arginine 4-nitroanilide as substrate preincubated for 45 mins measured at 30 sec intervals for 15 mins by UV/vis-spectrophotometry
Summary of the method: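 hThrombin 2.0x10-8 M with 1.0x10-3 M BzFVRPNA in 100 mM Tris-HCl pH 8.0, followed at 414 nm. Enzyme and inhibitor preincubated 45 min at 37 °C; substrate then added; initial velocities every 30 sec for 15 min, in triplicate.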

Stromelysin-2 = Stromelysin-2 (Homo sapiens, UniProt P09238); experiment: Inhibition of human MMP10 using fluorogenic Mca-Pro-Leu-Gly-Leu-Dpa-Ala-Arg-NH2 peptide as substrate preincubated for 45 mins measured at 30 sec intervals for 15 mins by UV/vis-spectrophotometry
Chain of Stromelysin-2 (P09238 whole entry): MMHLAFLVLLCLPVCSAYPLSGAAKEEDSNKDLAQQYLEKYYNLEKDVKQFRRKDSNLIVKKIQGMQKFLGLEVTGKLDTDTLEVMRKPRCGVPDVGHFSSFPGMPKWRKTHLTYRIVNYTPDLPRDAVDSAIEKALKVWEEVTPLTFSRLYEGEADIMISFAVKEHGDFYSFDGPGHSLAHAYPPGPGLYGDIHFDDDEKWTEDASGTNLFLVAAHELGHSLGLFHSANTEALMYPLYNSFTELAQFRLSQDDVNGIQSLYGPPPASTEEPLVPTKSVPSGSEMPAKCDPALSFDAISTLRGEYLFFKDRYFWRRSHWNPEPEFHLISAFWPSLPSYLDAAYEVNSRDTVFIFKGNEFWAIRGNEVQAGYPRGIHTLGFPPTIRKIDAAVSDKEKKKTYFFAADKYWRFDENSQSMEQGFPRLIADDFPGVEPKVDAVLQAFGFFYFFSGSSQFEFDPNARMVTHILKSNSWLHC
Summary of the method: (§1)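 MMPs at nanomolar level with fluorogenic Mca-Pro-Leu-Gly-Leu-Dpa-Ala-Arg-NH2 substrate in 50 mM Tris-HCl pH 6.8, 10 mM CaCl2. Enzyme, inhibitor and buffer preincubated 45 min at 37 °C, then substrate added; initial velocities from 30-sec reads over 15 min, in triplicate.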

[2] = molecular target: Macrophage metalloelastase (Homo sapiens, UniProt P39900); experiment: Inhibition of human MMP12 using fluorogenic Mca-Pro-Leu-Gly-Leu-Dpa-Ala-Arg-NH2 peptide as substrate preincubated for 45 mins measured at 30 sec intervals for 15 mins by UV/vis-spectrophotometry; summary of the method: as §1
Chain of Macrophage metalloelastase (P39900 whole entry): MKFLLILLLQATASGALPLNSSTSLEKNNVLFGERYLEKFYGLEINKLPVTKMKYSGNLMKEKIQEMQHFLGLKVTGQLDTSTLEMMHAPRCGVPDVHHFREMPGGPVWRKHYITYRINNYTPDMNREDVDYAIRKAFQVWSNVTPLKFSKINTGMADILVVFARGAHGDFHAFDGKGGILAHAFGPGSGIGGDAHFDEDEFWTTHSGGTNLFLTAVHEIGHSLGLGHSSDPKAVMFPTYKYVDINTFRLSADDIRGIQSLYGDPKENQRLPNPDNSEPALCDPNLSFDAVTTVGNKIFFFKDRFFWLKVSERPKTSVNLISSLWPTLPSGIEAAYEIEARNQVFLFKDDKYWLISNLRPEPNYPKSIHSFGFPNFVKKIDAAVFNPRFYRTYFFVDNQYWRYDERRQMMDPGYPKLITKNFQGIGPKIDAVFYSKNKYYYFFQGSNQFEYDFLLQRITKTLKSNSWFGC

Homo sapiens = species: Homo sapiens; experiment: Inhibition of pepsin (unknown origin) at 1 nM to 1 mM using H-Leu-Ser-p-nitro-Phe-Nle-Ala-Leu-OMe peptide as substrate preincubated for 45 mins measured at 30 sec intervals for 15 mins by UV/vis-spectrophotometry
Summary of the method: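 Pepsin 1.0x10-8 M with 2.0x10-4 M LSPNP substrate in 100 mM acetate pH 4.4, monitored at 310 nm. Inhibitor preincubated with enzyme 45 min at 37 °C; initial velocities over 15 min at 30-sec intervals; triplicate.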

[3] = molecular target: Carboxypeptidase N catalytic chain (Homo sapiens) (UniProt P15169); experiment: Inhibition of human CPN at 1 nM to 1 mM using N-(3-[2-furyl]acryloyl)-alanyl-lysine-OH as substrate preincubated for 45 mins measured at 30 sec intervals for 15 mins by UV/vis-spectrophotometry
Chain of Carboxypeptidase N catalytic chain (Homo sapiens) (P15169 whole entry): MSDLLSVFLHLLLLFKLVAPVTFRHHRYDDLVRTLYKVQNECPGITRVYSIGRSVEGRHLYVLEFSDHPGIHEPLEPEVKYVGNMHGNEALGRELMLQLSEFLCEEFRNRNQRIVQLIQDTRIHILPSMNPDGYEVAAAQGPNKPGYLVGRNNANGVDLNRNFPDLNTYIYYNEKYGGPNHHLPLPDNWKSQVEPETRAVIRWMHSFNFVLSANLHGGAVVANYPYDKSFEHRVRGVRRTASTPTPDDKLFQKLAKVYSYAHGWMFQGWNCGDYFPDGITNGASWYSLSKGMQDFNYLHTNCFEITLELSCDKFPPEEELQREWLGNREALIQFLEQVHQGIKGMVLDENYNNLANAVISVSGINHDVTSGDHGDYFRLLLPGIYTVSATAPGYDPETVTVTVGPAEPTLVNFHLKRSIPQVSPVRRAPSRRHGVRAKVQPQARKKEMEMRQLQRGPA
Summary of the method: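 hCPN at 2.0x10-9 M with 2.0x10-4 M FAAK substrate in 20 mM Tris-HCl pH 7.5, 100 mM NaCl, followed at 330 nm. Enzyme and inhibitor preincubated 45 min at 37 °C before substrate. Initial velocities read every 30 sec over 15 min, triplicate.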

HEK-293T [4] = experiment: Cytotoxicity against HEK293T cells by fluorescence confocal microscopy; type: cell-based; details: human
[5] = molecular target: Mast cell carboxypeptidase A (Rattus norvegicus, UniProt P21961); experiment: Inhibition of rat CPA3 using AAFP as substrate preincubated for 45 mins measured at 30 sec intervals for 15 mins by UV/vis-spectrophotometry
Chain of Mast cell carboxypeptidase A (P21961 whole entry): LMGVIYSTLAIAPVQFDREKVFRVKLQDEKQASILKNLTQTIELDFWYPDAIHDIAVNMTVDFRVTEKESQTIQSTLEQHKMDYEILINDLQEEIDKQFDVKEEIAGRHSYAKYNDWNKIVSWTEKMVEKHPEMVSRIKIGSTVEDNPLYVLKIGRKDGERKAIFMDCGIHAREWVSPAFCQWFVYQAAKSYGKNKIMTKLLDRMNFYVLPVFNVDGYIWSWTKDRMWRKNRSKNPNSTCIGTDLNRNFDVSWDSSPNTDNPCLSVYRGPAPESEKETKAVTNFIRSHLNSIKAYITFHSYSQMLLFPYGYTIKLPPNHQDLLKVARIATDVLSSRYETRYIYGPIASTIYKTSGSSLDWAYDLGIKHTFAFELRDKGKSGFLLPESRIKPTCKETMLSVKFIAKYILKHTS
Summary of the method: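 Enzyme, inhibitor and buffer preincubated 45 min at 37 °C, then substrate added. Read at 355 nm every 30 sec for 15 min as initial velocities, in triplicate.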

Papain (Carica papaya) = Papain (Carica papaya) (UniProt P00784); experiment: Inhibition of papaya papain at 1 nM to 1 mM using L-pyroglutamyl-Lphenylalanyl-L-leucine-p-nitroanilide peptide as substrate preincubated for 45 mins measured at 30 sec intervals for 15 mins by UV/vis-spectrophotometry
Chain of Papain (Carica papaya) (P00784 whole entry): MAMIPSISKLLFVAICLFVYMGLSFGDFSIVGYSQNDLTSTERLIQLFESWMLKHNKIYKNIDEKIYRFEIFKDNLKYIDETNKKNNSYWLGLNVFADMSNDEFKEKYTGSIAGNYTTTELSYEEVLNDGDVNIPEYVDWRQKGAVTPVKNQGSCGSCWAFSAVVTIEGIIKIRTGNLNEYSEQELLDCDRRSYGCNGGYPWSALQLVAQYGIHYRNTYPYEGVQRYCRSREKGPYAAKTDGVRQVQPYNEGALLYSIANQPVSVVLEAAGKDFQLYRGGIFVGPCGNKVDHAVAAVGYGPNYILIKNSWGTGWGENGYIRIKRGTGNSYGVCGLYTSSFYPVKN
Summary of the method: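 Papain 4.5x10-8 M, PFLNA substrate 4.0x10-4 M, buffer 100 mM phosphate pH 6.5, 100 mM KCl, 0.1 mM EDTA, 3 mM DTT, 0.05% w/v Brij-35; read at 414 nm. 45 min preincubation at 37 °C with inhibitor; initial velocities, 30-sec reads for 15 min, triplicate.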

[6] = molecular target: Neutrophil elastase (Homo sapiens) (UniProt P08246); experiment: Inhibition of human neutrophil Elastase at 1 nM to 1 mM using succinyl-alanylalanyl-prolyl-valine-4-nitroanilide as substrate preincubated for 45 mins measured at 30 sec intervals for 15 mins by UV/vis-spectrophotometry
Chain of Neutrophil elastase (Homo sapiens) (P08246 whole entry): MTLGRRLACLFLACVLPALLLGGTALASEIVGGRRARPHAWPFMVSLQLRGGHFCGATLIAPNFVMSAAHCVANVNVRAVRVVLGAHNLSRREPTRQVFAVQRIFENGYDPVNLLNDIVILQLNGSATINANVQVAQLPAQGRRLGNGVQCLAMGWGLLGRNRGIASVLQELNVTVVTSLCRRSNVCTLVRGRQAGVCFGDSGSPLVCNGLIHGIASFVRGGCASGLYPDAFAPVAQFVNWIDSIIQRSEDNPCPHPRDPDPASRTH
Summary of the method: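 hNElastase 2.0x10-7 M, Suc-AAPVPNA 1.0x10-3 M, in 100 mM Tris-HCl pH 8.0, monitored at 414 nm. Preincubated with inhibitor 45 min at 37 °C before substrate; initial velocities from 30-sec reads over 15 min, triplicate.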

[7] = Drug uptake in CPA3 expressing human HeLa cells at 1 to 5 uM treated for 6 hrs followed by cell wash and measured by DAPI-staining based fluorescence confocal microscopy; type: ADME
Summary of the method: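 HeLa cells with cytoplasmic hCPA3 expression were treated 6 h with the fluorescent probe at 1 or 5 µM, washed, then imaged by fluorescence confocal microscopy for internalization and co-localization with CPA3.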

HEK-293T [8] = experiment: Cytotoxicity against HEK293T cells assessed as reduction in cell viability at 1 to 5 uM after 24 hrs by XTT assay; type: cell-based; details: human
Summary of the method: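 Cells were exposed to compound at 1 and 5 µM for 24h in culture, and viability was then read by the XTT assay.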

SMILES | inhibition [1] | Ki (Stromelysin-2) [nM] | Ki [2] [nM] | inhibition (Homo sapiens) | inhibition [3] | Activity (HEK-293T [4]) | Ki [5] [nM] | inhibition (Papain (Carica papaya)) | inhibition [6] | Drug uptake [7] | Activity (HEK-293T [8])
C[C@H](NC(=O)[C@H](Cc1ccc(O)cc1)NC(=O)COCCOCCNC(=O)CCOCCOCCOCCNC(=O)CCc1ccc(C(=C\C=C2\N(CCCCS(=O)(=O)O)c3ccc4c(S(=O)(=O)[O-])cc(S(=O)(=O)O)cc4c3C2(C)C)/C=C/C2=[N+](CCCCS(=O)(=O)O)c3ccc4c(S(=O)(=O)O)cc(S(=O)(=O)O)cc4c3C2(C)C)cc1)P(=O)(O)C[C@@H](CCc1ccccc1)C(=O)O | inactive | 983 | 1340 | inactive | inactive | Non-Toxic | 0.017 | inactive | inactive | Not Active | –
CC(=O)N[C@@H](Cc1ccc(O)cc1)C(=O)N[C@@H](C)P(=O)(O)C[C@@H](CCc1ccccc1)C(=O)O | – | – | – | – | – | – | – | – | – | – | Non-Toxic
